Assay [1] concerns Radical scavenging activity. Kind of assay: Antioxidant activity assessed as DPPH radical scavenging activity. It is filed as functional. A digest of the protocol:
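Test compounds at a series of concentrations in DMSO/chloroform/methanol (1:8:4), mixed 1:1 (v/v) with 0.2 mM DPPH and incubated 30 min at 25 °C. Absorbance read at 520 nm from 0 s and every 300 s until plateau. Run in triplicate.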

Assay [2] is described as follows: Antioxidant activity assessed as Trolox equivalents of 0.01 mmol/L solution by ORAC assay. Type of assay: functional.
For assay [3], the system named is tyrosinase (Agaricus bisporus). Nature of the assay: Inhibition of mushroom tyrosinase using L-DOPA substrate at 1000 uM.
The subject of assay [4] is tyrosinase (Agaricus bisporus). Kind of assay: Inhibition of mushroom tyrosinase using L-DOPA substrate at 100 uM.
Assay [5] can be described thus: Antioxidant activity assessed as Trolox equivalents of 1 mmol/L solution by FRAP assay. It is filed as functional. A digest of the protocol: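 FRAP reagent made daily from 300 mmol l⁻¹ acetate buffer (pH 3.6), 10 mmol l⁻¹ TPTZ and 20 mmol l⁻¹ FeCl3 (10:1:1). Trolox calibration 50–1000 μmol l⁻¹. Result given as Trolox equivalents of a 1 mmol l⁻¹ solution. Run in triplicate.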

The test system of assay [6] is tyrosinase (Agaricus bisporus). Nature of the assay: Inhibition of mushroom tyrosinase using L-DOPA substrate at 10 uM.
Assay [7] can be described thus: Antioxidant activity assessed as Trolox equivalents of 0.001 mmol/L solution by ORAC assay. Type of assay: functional.

Broadly, the IC50 is the point on the concentration scale where inhibition reaches its midpoint. Regarding `O=C(CCc1ccc(O)cc1)c1c(O)cc(O)cc1O[C@@H]1O[C@H](CO)[C@@H](O)[C@H](O)[C@H]1O` [PHLORIZIN], in assay [1], the half-inhibitory concentration (IC50) is 1490 µM. In assay [2], the Activity turned out to be 120 µmol/L.

By inhibition is commonly meant the percentage by which the read-out fell short of the control. On to `CCCCCCCC/C=C\CCCCCCCC(=O)OC[C@H]1O[C@@H](Oc2c(-c3ccc(O)c(O)c3)oc3cc(O)cc(O)c3c2=O)[C@H](O)[C@@H](O)[C@@H]1O`, for which the inhibition in assay [3] stood at 62.4%; in assay [4], 47.5%; in assay [6], 38.9%. In addition, the Activity in assay [5] was determined as 536 µmol/L; in assay [7], 265 µmol/L. Further, in assay [1], the concentration for half-maximal inhibition (IC50) worked out at 38.2 µM.

Consider `CC/C=C\C/C=C\C/C=C\CCCCCCCC(=O)OC[C@H]1O[C@@H](Oc2c(-c3ccc(O)c(O)c3)oc3cc(O)cc(O)c3c2=O)[C@H](O)[C@@H](O)[C@@H]1O`, for which the values for the inhibition in assay [3], in assay [4] and in assay [6] were 85.5%, 78.8% and 55.8%, respectively. The Activity turned out to be 614 µmol/L in assay [5] and 490 µmol/L in assay [7]. For the same molecule, the IC50 in assay [1] came out at 97.9 µM.

With `CCCCCCCCCCCCCCCCCC(=O)OC[C@H]1O[C@@H](Oc2c(-c3ccc(O)c(O)c3)oc3cc(O)cc(O)c3c2=O)[C@H](O)[C@@H](O)[C@@H]1O`, the values for the Activity in assay [5] and in assay [7] were 622 µmol/L and 310 µmol/L, respectively. Besides, in assay [1], the concentration for half-maximal inhibition (IC50) is 42 µM.

`CCCCC/C=C\C/C=C\CCCCCCCC(=O)OC[C@H]1O[C@@H](Oc2c(-c3ccc(O)c(O)c3)oc3cc(O)cc(O)c3c2=O)[C@H](O)[C@@H](O)[C@@H]1O`: the inhibition came out at 80.6% in assay [3], 73.3% in assay [4] and 32.1% in assay [6]. Moreover, the Activity in assay [5] was 340 µmol/L; in assay [7], 491 µmol/L. Moreover, in assay [1], the IC50 amounted to 60.4 µM.

On to `O=c1c(O[C@@H]2O[C@H](CO)[C@@H](O)[C@H](O)[C@H]2O)c(-c2ccc(O)c(O)c2)oc2cc(O)cc(O)c12` [ISOQUERCETIN], for which the results for the Activity in assay [5] and in assay [7] were 1500 µmol/L and 473 µmol/L, respectively. The IC50 in assay [1] was found to be 17.9 µM.

Values taken from ChEMBL document CHEMBL2311261, “Biocatalytic synthesis, structural elucidation, antioxidant capacity and tyrosinase inhibition activity of long chain fatty acid acylated derivatives of phloridzin and isoquercitrin” (Bioorg Med Chem, 2013).
